The values below come from paper PMC5439940 (International Journal of Nanomedicine, 2017).

For one data set, the system named is A549 or CoLo-357 cells. Format: cell-based, human. The settings on record: for Effect of inhibitor on liposome accumulation/binding: preincubation with inhibitor, then liposomes 100 μM total lipids, 37°C.
Data set [1] is described as follows: Plasma retention of liposomal MTX-DG versus intact MTX in mice. Format: in vivo. As to conditions: IV. The essentials: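 Female F1(CBA × C57BL/6) mice, 20–22 g, 6–8 weeks old, received 10 mg/kg free parent drug or an equivalent liposomal prodrug dose IV by tail vein (0.2 mL). Groups of n=3 were decapitated at set times and serum collected at 600×g for 10 min. Drug was measured by RP-HPLC after HClO4 deproteinisation; prodrug by RP-HPLC with UV detection at 313 nm. Both were calibrated against spiked or extracted control serum.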

The test system of data set [2] is ASF-LL T-cell leukemic lymphoma. Briefly: Antitumor effect in transplanted mouse T-cell leukemic lymphoma. Type of data set: in vivo. The essentials:
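A/Sn female mice aged 6 or 12 months, one experiment per age, received 10^6 ASF-LL cells SC on day 0. Groups of n=6 got IV free parent drug (10 mg/kg) or an equivalent liposomal prodrug dose in 0.2 mL PBS/1 mM EDTA, pH 7.0, on days 3, 5, 10 and 12. Controls got vehicle. Daily survival monitoring; euthanasia at >20% weight loss and/or food rejection. Mean ± SD, Student's t-test.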

On to `CN(C)CCCN1c2ccccc2Sc2ccc(Cl)cc21` [chlorpromazine], for which, in the data set on A549 or CoLo-357 cells, the “Effect of inhibitor on liposome accumulation/binding” value was “concentration-dependent decrease in liposome accumulation”.
Consider Methyl-β-cyclodextrin, for which the “Cell death caused by inhibitor” value in the data set on A549 or CoLo-357 cells (in the range of concentrations required for the inhibitory studies) is recorded as above 50%.
For the compound `CN(Cc1cnc2nc(N)nc(N)c2n1)c1ccc(C(=O)N[C@@H](CCC(=O)O)C(=O)O)cc1` [MTX, Methotrexate], the “t1/2α and t1/2β of MTX relative to MTX-DG (times lower)” value in data set [1] is recorded as “approximately 4 times”. Besides, the “Delay of palpable lymphoma appearance and tumor growth vs controls” value in data set [2] (both experiments, 10 mg/kg MTX or equivalent IV on days 3, 5, 10, 12) is listed as “significant delay in palpable lymphoma appearance”. For the same compound, in data set [2] (first experiment, mice aged 6 months, 4 IV injections, days 3, 5, 10, 12), the “Increase in the mean life span vs control group” value is 23%. Further, the “Toxicity / tolerability in old recipient mice” value in data set [2] (second experiment, mice aged 12 months, 4 IV injections) is listed as “pronounced toxicity”.
On to `COC(=O)Nc1nc2ccc(C(=O)c3cccs3)cc2[nH]1` [nocodazole], for which the “Effect of inhibitor on liposome accumulation/binding” value in the data set with A549 or CoLo-357 cells was “elusive effects”.
On the same count and under the same terms, in the case of `C=C1[C@@H](C)[C@H]2[C@H](Cc3ccccc3)NC(=O)[C@]23OC(=O)/C=C/[C@H](O)CCC[C@@H](C)C/C=C/[C@H]3[C@@H]1O` [cytochalasin B] it was “elusive effects”; in that of `COc1cc2c(c(OC)c1OC)-c1ccc(OC)c(=O)cc1[C@@H](NC(C)=O)CC2` [colchicine], “elusive effects”.
